Series [1] relates to RAW264.7. In words: Cytotoxicity against mouse RAW264.7 cells assessed as cell survival at 20 uM incubated for 4 hrs by CCK-8 method. The format is toxicity, cell-based. The conditions noted are these: raw264.7, 4 h. Summed up: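 RAW 264.7 cells seeded at 20 000 per well, grown 24 h at 37 °C, exposed to compound for 4 h. CCK-8 (WST-8) reagent then added for 50 min at 37 °C, absorbance read at 450 nm. Survival = (test − blank)/(untreated medium control − blank) × 100%, blank being medium without cells.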

Series [2] relates to RAW264.7. In words: Antiinflammatory activity in LPS-induced mouse RAW264.7 cells assessed as inhibition of TNF-alpha release preincubated for 2 hrs followed by LPS stimulation for 24 hrs by ELISA method. Format: functional, cell-based. The following applies: for Activity: dose 2.5-40 µM, time 26.0 hrs. A digest of the protocol:
(§1)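 RAW264.7 macrophages pretreated 2 h with compound at 2.5, 5, 10, 20 and 40 μM, then LPS 1 μg mL−1 for 24 h. Cytokine in supernatant measured with commercial ELISA kits per the manufacturers' protocols. IC50 derived from the dose series. Mean ± SD.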
On the technique in general: ELISA stands for enzyme-linked immunosorbent assay.

For series [3], the system named is RAW264.7. The experiment in a line: Antiinflammatory activity in LPS-induced mouse RAW264.7 cells assessed as inhibition of IL-1beta release preincubated for 2 hrs followed by LPS stimulation for 24 hrs by ELISA method. The format is functional, cell-based. The conditions noted are these: for Activity: dose 2.5-40 µM, time 26.0 hrs. Summed up: as §1
For series [4], the system named is RAW264.7. The experiment in a line: Antiinflammatory activity in LPS-induced mouse RAW264.7 cells assessed as inhibition of IL-6 release preincubated for 2 hrs followed by LPS stimulation for 24 hrs by ELISA method. Format: functional, cell-based. The conditions noted are these: for Activity: dose 2.5-40 µM, time 26.0 hrs. A digest of the protocol: as §1
For series [5], the system named is RAW264.7. In words: Antiinflammatory activity in LPS-induced mouse RAW264.7 cells assessed as inhibition of iNOS activity preincubated for 2 hrs followed by LPS stimulation for 24 hrs by ELISA method. The format is functional, cell-based.
Series [6] concerns RAW264.7. The experiment in a line: Antiinflammatory activity in LPS-induced mouse RAW264.7 cells assessed as inhibition of PGE2 production preincubated for 2 hrs followed by LPS stimulation for 24 hrs by ELISA method. Format: functional, cell-based.
Series [7] concerns RAW264.7. The experiment in a line: Antiinflammatory activity in LPS-induced mouse RAW264.7 cells assessed as decrease in iNOS protein level at 10 to 40 uM preincubated for 2 hrs followed by LPS stimulation for 24 hrs by Western blot analysis. The following applies: dose 10-40 µM, time 26.0 hrs. Format: functional, cell-based. A digest of the protocol: (§2)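 RAW264.7 cells given compound at 10, 20 or 40 μM, then LPS (1 μg mL−1). Lysis in 1% Triton X-100 buffer with phosphatase and protease inhibitors, 30 min on ice. Protein quantified by BCA, run on 10% SDS-PAGE, transferred to PVDF. Primary antibody overnight at 4 °C, HRP secondary 2 h at room temperature, ECL detection. β-Actin as loading control. Mean ± SD, n = 3.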
Background: In western blotting, separated proteins are transferred to a membrane and probed.

In series [8] the test system is RAW264.7. The experiment in a line: Antiinflammatory activity in LPS-induced mouse RAW264.7 cells assessed as decrease in COX-2 protein level at 10 to 40 uM preincubated for 2 hrs followed by LPS stimulation for 24 hrs by Western blot analysis. The following applies: dose 10-40 µM, time 26.0 hrs. The format is functional, cell-based. A digest of the protocol: as §2

The subject of series [9] is RAW264.7. In words: Antiinflammatory activity in LPS-induced mouse RAW264.7 cells assessed as downregulation of TNF-alpha mRNA expression level preincubated for 2 hrs followed by LPS stimulation for 6 hrs by RT-qPCR analysis. Format: functional, cell-based. The following applies: dose 5-20 µM, time 8.0 hrs. Summed up: (§3)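 RAW264.7 cells pretreated 2 h with compound at 5, 10 or 20 μM or vehicle, then LPS 1 μg mL−1 for 6 h. Total RNA extracted and target mRNAs quantified by RT-qPCR, normalized to β-actin mRNA. Mean ± SD of three independent experiments.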

For series [10], the system named is RAW264.7. The experiment in a line: Antiinflammatory activity in LPS-induced mouse RAW264.7 cells assessed as downregulation of IL-1beta mRNA expression level preincubated for 2 hrs followed by LPS stimulation for 6 hrs by RT-qPCR analysis. Format: functional, cell-based. The following applies: dose 5-20 µM, time 8.0 hrs. Summed up: as §3
(In general: In qPCR the cycle at which signal appears reflects the starting amount.)

For series [11], the system named is RAW264.7. The experiment in a line: Antiinflammatory activity in LPS-induced mouse RAW264.7 cells assessed as downregulation of IL-6 mRNA expression level preincubated for 2 hrs followed by LPS stimulation for 6 hrs by RT-qPCR analysis. The format is functional, cell-based. The following applies: dose 5-20 µM, time 8.0 hrs. A digest of the protocol: as §3
Series [12] relates to RAW264.7. In words: Antiinflammatory activity in LPS-induced mouse RAW264.7 cells assessed as downregulation of iNOS mRNA expression level preincubated for 2 hrs followed by LPS stimulation for 6 hrs by RT-qPCR analysis. The format is functional, cell-based. The conditions noted are these: dose 5-20 µM, time 8.0 hrs. A digest of the protocol:
as §3

Series [13] relates to RAW264.7. The experiment in a line: Antiinflammatory activity in LPS-induced mouse RAW264.7 cells assessed as downregulation of COX-2 mRNA expression level preincubated for 2 hrs followed by LPS stimulation for 6 hrs by RT-qPCR analysis. The format is functional, cell-based. The following applies: dose 5-20 µM, time 8.0 hrs. A digest of the protocol:
as §3

For series [14], the system named is RAW264.7. In words: Inhibition of NF-kB signaling activation in LPS-induced mouse RAW264.7 cells assessed as downregulation of p65 phosphorylation preincubated for 2 hrs followed by LPS addition for 2 hrs by Western blot analysis. The format is cell-based. The following applies: dose 10-40 µM, time 4.0 hrs. Summed up: (§4)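 RAW264.7 macrophages pretreated 2 h with vehicle (DMSO) or compound at 10, 20 or 40 μM, then LPS 1 μg mL−1 for 2 h. p-p65 and p-JNK detected by Western blot, normalized to β-actin and to total p65 or JNK. Optical density expressed as % of control; mean ± SEM of at least three independent experiments.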

In series [15] the test system is RAW264.7. In words: Inhibition of JNK signaling activation in LPS-induced mouse RAW264.7 cells assessed as downregulation of JNK phosphorylation preincubated for 2 hrs followed by LPS addition for 2 hrs by Western blot analysis. Format: cell-based. The conditions noted are these: dose 10-40 µM, time 4.0 hrs. A digest of the protocol: as §4
Series [16] deals with RAW264.7. In words: Antiinflammatory activity in LPS-induced mouse RAW264.7 cells assessed as inhibition of NO production at 20 uM preincubated for 2 hrs followed by LPS stimulation for 24 hrs by Griess reagent based assay. Format: functional, cell-based. The conditions noted are these: time 26.0 hrs. Summed up:
(§5)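 Cells at 100 000 per well, grown 36 h in DMEM with 10% heat-inactivated FBS at 37 °C, 5% CO2. Pretreated 2 h with compound (20 μM in the screen), then LPS 1 μg mL−1 for 24 h. Supernatant mixed with Griess reagent, absorbance read at 540 nm, nitrite read from a sodium nitrite standard curve. Expressed as % of LPS control; ≥3 independent experiments, each in triplicate.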

For series [17], the system named is RAW264.7. The experiment in a line: Antiinflammatory activity in LPS-induced mouse RAW264.7 cells assessed as inhibition of NO production preincubated for 2 hrs followed by LPS stimulation for 24 hrs by Griess reagent based assay. Format: functional, cell-based. Summed up: as §5
The test system of series [18] is RAW264.7. In words: Antiinflammatory activity in LPS-induced mouse RAW264.7 cells assessed as reduction in NO production at 20 uM preincubated for 2 hrs followed by LPS stimulation for 24 hrs by Griess reagent based assay. Format: functional, cell-based. The following applies: time 26.0 hrs. Summed up: as §5
The subject of series [19] is RAW264.7. In words: Inhibition of ROS production in LPS-induced mouse RAW264.7 cells preincubated for 2 hrs followed by LPS stimulation for 24 hrs by Real-time single cell multi-mode analyzer. Format: functional, cell-based. The conditions noted are these: dose 10-40 µM, time 26.0 hrs. A digest of the protocol: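 Cells on confocal dishes at 100 000 per well for 36 h, pretreated 2 h with compound at 10, 20 or 40 μM, then LPS 1 μg mL−1 for 24 h. Loaded with 50 μM H2DCFDA in PBS for 30 min in the dark. ROS read per cell on a real-time single-cell multi-mode analyzer. Mean ± SD.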

The term IC50 denotes the concentration that gives 50% inhibition.

Molecules are shown by their SMILES. Calls of active or inactive are those of the source. No cut-off for these calls is given here.

On to `COc1ccc(C(=O)/C=C/c2cc(OC)c(OC)c(OC)c2)cc1OC`, for which the Activity result in the series on RAW264.7 [1] was “Non-Toxic”; in the series on RAW264.7 [2] it was “Dose-Dependent Effect”; in the series on RAW264.7 [3], “Dose-Dependent Effect”; in the series on RAW264.7 [4], “Dose-Dependent Effect”; in the series on RAW264.7 [9] it was “Dose-Dependent Effect”; in the series with RAW264.7 [10], “Dose-Dependent Effect”. The Activity entry in the series on RAW264.7 [11], in the series with RAW264.7 [12] and in the series with RAW264.7 [13] was “Dose-Dependent Effect” each time. Further, the IC50 stood at 7.9 µM in the series with RAW264.7 [2]; 12.3 µM with RAW264.7 [3]; 2.1 µM in the series on RAW264.7 [4]; 4.6 µM with RAW264.7 [5]; 4 µM in the series on RAW264.7 [6]. The outcome in the series on RAW264.7 [7] and with RAW264.7 [8] was Active. Also, the inhibition entry in the series on RAW264.7 [14] and with RAW264.7 [15] was “Dose-Dependent Effect” each time.

As for `COc1ccc(CCC(=O)c2ccc(O)cc2)c(OC)c1`, in the series with RAW264.7 [16], the inhibition result is “inactive”.

As to `COc1ccc(/C=C/C(=O)c2cc(OC)c(OC)c(OC)c2)cc1OC`, the concentration for half-maximal inhibition (IC50) was 7.6 µM in the series with RAW264.7 [17]; 7.1 µM with RAW264.7 [2]; 10 µM with RAW264.7 [3]; 8.4 µM in the series with RAW264.7 [4]; 11.9 µM with RAW264.7 [5]; 9.5 µM with RAW264.7 [6]. Further, the Activity entry was “Dose-Dependent Effect” with RAW264.7 [17] (dose 2.5-40 µM, time 26.0 hrs); “Non-Toxic” in the series on RAW264.7 [1]; “Dose-Dependent Effect” in the series with RAW264.7 [2]; “Dose-Dependent Effect” in the series with RAW264.7 [3]; “Dose-Dependent Effect” in the series with RAW264.7 [4]; “Dose-Dependent Effect” in the series on RAW264.7 [9]. The Activity result in the series with RAW264.7 [10], in the series with RAW264.7 [11], in the series on RAW264.7 [12] and in the series with RAW264.7 [13] was “Dose-Dependent Effect” throughout. In addition, the outcome with RAW264.7 [18], in the series on RAW264.7 [7] and in the series with RAW264.7 [8] was Active. The inhibition entry in the series with RAW264.7 [14], in the series with RAW264.7 [15] and in the series on RAW264.7 [19] was “Dose-Dependent Effect” each time.

In the case of `COc1cc(CCC(=O)c2ccc(F)c(C)c2)cc(OC)c1OC`, the outcome in the series on RAW264.7 [16] was inactive.

As for `COc1ccc(C(=O)CCc2ccc(OC)c(OC)c2)cc1`, the result with RAW264.7 [16] was inactive.

The values are drawn from ChEMBL document CHEMBL5532751, “Identification of chalcone analogues as anti-inflammatory agents through the regulation of NF-κB and JNK activation” (RSC Med Chem, 2024).
